Measurements of several laboratories.
Lines come from different studies, so protocols differ.
Target: Carbonic anhydrase 2 (CA2, Homo sapiens, UniProt P00918)
Read-out: enzyme activity
Action: inhibitor
Technique: absorbance

NS(=O)(=O)c1ccc(-c2ccc(Nc3ccc(Cl)cc3)cc2)cc1  IC50: 2110 nM
OC1CCN(c2ccc(/C=N/NC(=S)NCCc3ccccc3)cc2)CC1  IC50: 641 nM
CC1=C(/C=C/C(C)=C/C=C/C(C)=C\C(=O)O)C(C)(C)CCC1  IC50 (pH 7.4): 10900 nM
NS(=O)(=O)c1cccc(Nc2nc(-c3cc4cc(Br)ccc4oc3=O)cs2)c1  IC50: 680 nM
Cc1cccc(C)c1NC(=S)N/N=C/c1ccc(N2CCC(O)CC2)cc1  IC50: 424 nM
CS(=O)(=O)Nc1ccc(Nc2nc(-c3cc4cc(Br)ccc4oc3=O)cs2)cc1Oc1ccccc1  IC50: 380 nM
NS(=O)(=O)c1ccc(-c2ccc(Nc3ccc(F)c(Cl)c3)cc2)cc1  IC50: 380 nM
C[C@H]1c2cccc(O)c2C(=O)C2=C(O)[C@]3(O)C(=O)C(C(N)=O)=C(O)[C@@H](N(C)C)[C@@H]3[C@@H](O)[C@@H]21  IC50 (pH 7.4): 14200 nM
OC1CCN(c2ccc(/C=N/NC(=S)NC3CCCCC3)cc2)CC1  IC50: 465 nM
OCCOCCN1CCN(C(c2ccccc2)c2ccc(Cl)cc2)CC1 (centres unmarked)  IC50 (pH 7.4): 18200 nM
CN1CCN(c2nc(-c3cc4cc(Br)ccc4oc3=O)cs2)CC1  IC50: 4120 nM
